This is a sample that favours compounds with a hit; in the whole collection about 2.3% have one here.
TRPC6 inhibitor = mouse TRPC6 channel inhibitors, primary screen, cell-based, HEK293, membrane potential dye | B-score at 10 µM | ACh-evoked depolarization; stronger effect = lower value | actives 1.1% (n = 310,000) | AID 2553, 2010 | Short transient receptor potential channel 6 (Mus musculus), Q61143;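 active = B-score under library mean minus 3 SD, initial fluorescence not abnormally high, positive integrated signal ratio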;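 also: B-score derived from integrated fluorescence ratio over the kinetic read; more negative B-score means stronger inhibition of depolarization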
Target sequence (Q61143 whole entry, looked up): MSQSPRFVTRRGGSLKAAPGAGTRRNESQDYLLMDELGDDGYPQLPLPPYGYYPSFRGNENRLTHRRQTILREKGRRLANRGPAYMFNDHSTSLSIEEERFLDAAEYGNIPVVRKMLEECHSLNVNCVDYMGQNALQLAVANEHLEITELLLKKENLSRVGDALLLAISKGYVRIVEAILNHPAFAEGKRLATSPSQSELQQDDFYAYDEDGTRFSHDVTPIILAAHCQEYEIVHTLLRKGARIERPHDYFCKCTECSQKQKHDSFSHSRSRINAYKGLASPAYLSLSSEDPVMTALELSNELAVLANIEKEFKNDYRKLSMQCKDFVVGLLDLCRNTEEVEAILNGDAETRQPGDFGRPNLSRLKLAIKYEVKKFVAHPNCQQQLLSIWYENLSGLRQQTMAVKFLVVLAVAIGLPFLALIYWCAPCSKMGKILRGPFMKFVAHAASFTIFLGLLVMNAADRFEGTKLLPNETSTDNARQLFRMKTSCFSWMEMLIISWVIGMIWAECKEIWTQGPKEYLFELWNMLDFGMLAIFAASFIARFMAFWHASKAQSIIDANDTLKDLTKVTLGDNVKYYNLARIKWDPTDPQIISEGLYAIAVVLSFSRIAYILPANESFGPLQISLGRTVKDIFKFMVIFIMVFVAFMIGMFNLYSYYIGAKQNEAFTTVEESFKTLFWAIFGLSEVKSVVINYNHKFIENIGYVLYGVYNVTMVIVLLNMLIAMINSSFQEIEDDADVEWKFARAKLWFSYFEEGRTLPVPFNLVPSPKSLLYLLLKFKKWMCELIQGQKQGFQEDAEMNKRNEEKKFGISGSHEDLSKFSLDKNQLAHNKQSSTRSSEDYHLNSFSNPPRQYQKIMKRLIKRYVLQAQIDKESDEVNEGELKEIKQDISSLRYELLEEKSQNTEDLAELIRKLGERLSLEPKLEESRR
TRPC4 potent = positive allosteric modulators of TRPC4, primary screen, cell-based, mouse TRPC4beta, HEK293 mu-opioid, Fluo-4 calcium; Short transient receptor potential channel 4 (Mus musculus), Q9QUQ5; DAMGO EC20, Fluo-4 Ca2+ flux; stronger effect = higher value; actives 0.42% (n = 310,000); B-score at 10 µM; AID 2227, 2009;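 active = B-score of calcium response area above 5 SD of library B-scores, with initial fluorescence ratio within 5 SD of library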;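 also: B-score of integrated fluorescence ratio over time as area under calcium response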
TRPC4 agonist = activators of mouse TRPC4 channel, primary screen, Fluo4 calcium, HEK293 TRPC4beta/mu-opioid cells; Short transient receptor potential channel 4 (Mus musculus), Q9QUQ5; Fluo4 calcium fluorescence; stronger effect = higher value; B-score at 10 µM; actives 0.49% (n = 310,000); AID 2237, 2010;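 active = B-score above 5 SD of library B-scores, and initial fluorescence ratio not above library mean plus 5 SD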;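 also: positive B-score marks a calcium rise read as TRPC4 activation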
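Assay system: HEK293 cells stably co-expressing mouse TRPC4beta and mu-opioid receptor / Timing: Fluo4 dye loading 45 min at room temperature, 110 s recording / Signal: Fluo4 calcium-sensitive dye fluorescence, kinetic, 1 Hz baseline / Read-out: integrated baseline-normalised fluorescence ratio, converted to per-well B score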
Yeast superoxide = reduction of superoxide in aged yeast, primary screen, HTS. superoxide response (% of plate mean), % at 10 µM. AID 2690, 2010. actives 0.18% (n = 330,000). S. cerevisiae aged cells, superoxide DHE fluorescence; stronger effect = lower value;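 active = superoxide response under a set limit, about three screen SD below normal, cut at about 65% in these data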;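 also: yeast aged for seven days with compound at 30 °C before DHE staining; 100% = average MFI of all compound-treated wells on the plate with controls excluded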
TRPC4 block = inhibitors of mouse TRPC4 channel, primary screen, Fluo4 calcium, HEK293 TRPC4beta/mu-opioid cells. DAMGO-evoked Fluo4 calcium flux; stronger effect = lower value. AID 2247, 2010. Short transient receptor potential channel 4 (Mus musculus), Q9QUQ5. actives 0.39% (n = 300,000). B-score at 10 µM;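 active = B-score over 3 SD under the library average, no early fluorescence shift, positive overall ratio signal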
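Assay system: HEK293 cells with stable TRPC4beta plus mu-opioid receptor expression; Probe or stimulus: DAMGO in two steps, submaximal then maximal; Dosing: single-point compound dosing; Measured by: Fluo4 calcium-dye fluorescence, kinetic read; Read-out basis: B score from integrated Fluo4 fluorescence ratio.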
TRPC6 activator = mouse TRPC6 channel activators, primary screen, cell-based, HEK293, membrane potential dye. Short transient receptor potential channel 6 (Mus musculus), Q61143. B-score at 10 µM. actives 0.13% (n = 310,000). HEK293-TRPC6 membrane potential dye fluorescence; stronger effect = higher value;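 active = B-score of the integrated fluorescence ratio above library mean plus 3 SD, and starting fluorescence ratio within library mean plus 5 SD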;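 also: higher score means more depolarization so channel activation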
An asterisk follows results filed as active.

What do the screens show for `CN(c1cccc(NC(=O)CSc2ccc(Cl)cc2)c1)S(C)(=O)=O`?
TRPC6 inhibitor: inactive; TRPC4 potent: inactive; TRPC4 agonist: inactive; Yeast superoxide: 100; TRPC4 block: inactive; TRPC6 activator: inactive

What do the screens show for `CC(=O)n1cc([C@H]2C=C(C(=O)NCc3ccccc3)O[C@@H](OCc3ccc(CO)cc3)C2)c2ccccc21`?
TRPC6 inhibitor: inactive; TRPC4 potent: inactive; TRPC4 agonist: 244*; Yeast superoxide: 104; TRPC4 block: inactive; TRPC6 activator: inactive

What do the screens show for `CC(C)c1ccc(C(C)NCCS(=O)(=O)c2ccc(Br)cc2)cc1` (centres undefined)?
TRPC6 inhibitor: inactive; TRPC4 potent: 19*; TRPC4 agonist: inactive; Yeast superoxide: 101; TRPC4 block: inactive; TRPC6 activator: inactive

What do the screens show for `CCN(Cc1ccccc1)C(=O)c1ccc(SC)cc1OC`?
TRPC6 inhibitor: inactive; TRPC4 potent: inactive; TRPC4 agonist: inactive; Yeast superoxide: 112; TRPC4 block: inactive; TRPC6 activator: inactive

Results for CCOC(=O)C1=C(N)OC2=C(C(=O)CC(C)(C)C2)C1c1ccc(CC)s1 (centres undefined) ?
TRPC6 inhibitor: inactive; TRPC4 potent: 16*; TRPC4 agonist: inactive; Yeast superoxide: 99; TRPC4 block: inactive; TRPC6 activator: inactive

What do the screens show for `O=[N+]([O-])c1ccccc1CN1CCN(Cc2c[nH]c3ccccc23)CC1`?
TRPC6 inhibitor: inactive; TRPC4 potent: inactive; TRPC4 agonist: inactive; Yeast superoxide: 101; TRPC4 block: -7*; TRPC6 activator: inactive

How did COc1ccc2c(c1)c1ncn(CCN3CCCC3)c(=O)c1n2C do in these assays?
TRPC6 inhibitor: inactive; TRPC4 potent: 15*; TRPC4 agonist: inactive; Yeast superoxide: 96; TRPC4 block: inactive; TRPC6 activator: inactive

How did O=C(O)CCc1cc(I)c(Oc2ccc(O)c(I)c2)c(I)c1 do in these assays?
TRPC6 inhibitor: inactive; TRPC4 potent: inactive; TRPC4 agonist: 59*; TRPC4 block: inactive; TRPC6 activator: inactive

Results for COc1ccc(OC)c(Nc2cc(-c3ccccc3)nc(N)n2)c1 ?
TRPC6 inhibitor: -5.4*; TRPC4 potent: inactive; TRPC4 agonist: inactive; Yeast superoxide: 97; TRPC4 block: -7*; TRPC6 activator: inactive

What do the screens show for `Cn1c(-c2c(N)n(CCCc3ccccc3)c3nc4ccccc4nc23)nc2ccccc21`?
TRPC6 inhibitor: inactive; TRPC4 potent: inactive; TRPC4 agonist: inactive; TRPC4 block: inactive; TRPC6 activator: inactive

How did CC(=O)Oc1ccc(/C=C(\NC(=O)c2ccco2)C(=O)NCc2ccccc2)cc1 do in these assays?
TRPC6 inhibitor: inactive; TRPC4 potent: inactive; TRPC4 agonist: inactive; Yeast superoxide: 94; TRPC4 block: -7*; TRPC6 activator: inactive

What do the screens show for `CC(Sc1nc2sc3c(c2c(=O)n1-c1ccccc1)CCCC3)C(=O)O` (centres undefined)?
TRPC6 inhibitor: inactive; TRPC4 potent: 17*; TRPC4 agonist: inactive; Yeast superoxide: 97; TRPC4 block: inactive; TRPC6 activator: inactive

What do the screens show for `COC(=O)c1ccccc1NC(=O)c1cnn2cccnc12`?
TRPC6 inhibitor: inactive; TRPC4 potent: 54*; TRPC4 agonist: inactive; Yeast superoxide: 101; TRPC4 block: inactive; TRPC6 activator: inactive

What do the screens show for `Cc1ccccc1N(C(=O)c1snc(C(N)=O)c1N)C(C(=O)NC1CCCC1)c1ccco1` (centres undefined)?
TRPC6 inhibitor: inactive; TRPC4 potent: inactive; TRPC4 agonist: inactive; TRPC4 block: -8*; TRPC6 activator: inactive

What do the screens show for `O=C(CCCSc1nc2ccccc2[nH]1)Nc1nnc(-c2ccccc2)o1`?
TRPC6 inhibitor: inactive; TRPC4 potent: inactive; TRPC4 agonist: inactive; Yeast superoxide: 97; TRPC4 block: -6*; TRPC6 activator: inactive

Results for CCCCCCN1C=CC(=C2C(=O)c3ccccc3C2=O)C=C1 ?
TRPC6 inhibitor: inactive; TRPC4 potent: inactive; TRPC4 agonist: inactive; Yeast superoxide: 110; TRPC4 block: inactive; TRPC6 activator: inactive

Results for COc1ccc(CCNC(=O)c2ccc(OCC(=O)N3CCOCC3)c(OC)c2)cc1 ?
TRPC6 inhibitor: inactive; TRPC4 potent: inactive; TRPC4 agonist: inactive; Yeast superoxide: 100; TRPC4 block: inactive; TRPC6 activator: inactive

What do the screens show for `COc1ccc(NC(=O)CN2CCN(c3ccc(F)cc3)CC2)cc1Cl`?
TRPC6 inhibitor: inactive; TRPC4 potent: inactive; TRPC4 agonist: inactive; Yeast superoxide: 115; TRPC4 block: inactive; TRPC6 activator: inactive

Results for O=C(NNC(=O)C1CC(c2cccs2)=NO1)Nc1ccccc1 (centres undefined) ?
TRPC6 inhibitor: inactive; TRPC4 potent: inactive; TRPC4 agonist: inactive; Yeast superoxide: 97; TRPC4 block: inactive; TRPC6 activator: inactive

What do the screens show for `N#Cc1c(NC(=S)NC(=O)c2ccccc2)sc2c1CCN(CCc1ccccc1)C2`?
TRPC6 inhibitor: inactive; TRPC4 potent: inactive; TRPC4 agonist: inactive; Yeast superoxide: 75; TRPC4 block: inactive; TRPC6 activator: inactive

Results for Fc1ccc(-c2ccc(/C=N\n3cnnc3)o2)cc1Cl ?
TRPC6 inhibitor: inactive; TRPC4 potent: inactive; TRPC4 agonist: inactive; Yeast superoxide: 97; TRPC4 block: inactive; TRPC6 activator: inactive

Results for N#CC1=C(N)C2=CCCC[C@H]2[C@H](c2cccc(F)c2)C1(C#N)C#N ?
TRPC6 inhibitor: inactive; TRPC4 potent: 34*; TRPC4 agonist: inactive; Yeast superoxide: 97; TRPC4 block: inactive; TRPC6 activator: inactive

How did COc1ccc2c(C)c(CCC(=O)NCCCN3CCCC3=O)c(=O)oc2c1C do in these assays?
TRPC6 inhibitor: inactive; TRPC4 potent: inactive; TRPC4 agonist: inactive; Yeast superoxide: 116; TRPC4 block: -6*; TRPC6 activator: inactive

How did CC(C)c1ccc(OCC(=O)Nc2ccncc2)cc1 do in these assays?
TRPC6 inhibitor: inactive; TRPC4 potent: inactive; TRPC4 agonist: inactive; Yeast superoxide: 94; TRPC4 block: inactive; TRPC6 activator: inactive

From PubChem BioAssay
